Measured values reported in ChEMBL document CHEMBL2157991, “Synthesis and pharmacological evaluation of 2,4-dinitroaryldithiocarbamate derivatives as novel monoacylglycerol lipase inhibitors” (J Med Chem, 2012).
Numbering of substitutions follows the chain as printed. The source made the active and inactive calls. The calls are words filed in the database; no cut-off is given here.

Assays:
[1] = target: T1, Monoglyceride lipase (Homo sapiens) (UniProt Q99685); test: Inhibition of MAGL at 10^-8.5 M after 30 mins by liquid scintillation counter
T1 sequence (whole entry): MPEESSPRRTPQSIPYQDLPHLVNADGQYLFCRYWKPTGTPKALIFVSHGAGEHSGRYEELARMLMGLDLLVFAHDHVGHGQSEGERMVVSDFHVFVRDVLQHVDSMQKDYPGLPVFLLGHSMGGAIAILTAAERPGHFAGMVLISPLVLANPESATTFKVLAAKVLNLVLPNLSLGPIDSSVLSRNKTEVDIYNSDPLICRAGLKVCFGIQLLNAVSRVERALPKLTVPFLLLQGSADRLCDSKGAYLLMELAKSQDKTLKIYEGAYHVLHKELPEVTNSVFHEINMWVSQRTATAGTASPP
How it was run: (§1)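 Pure MAGL (105 ng, 20 μL) incubated 30 min at room temperature with inhibitor at 10−3 to 10−6 M or DMSO, then diluted 300-fold in Tris pH 8.0; after 15 min, aliquot assayed with [3H]-2-OG by standard protocol; same nominal post-dilution concentrations also assayed directly; percent of control, one-way ANOVA with Dunnett's test.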

[2] = target: T1, Monoglyceride lipase (Homo sapiens); test: Irreversible inhibition of MAGL at 10^-8.5 M measured after 300 times dilution; how it was run: as §1
[3] = target: T2, Fatty-acid amide hydrolase 1 (Homo sapiens, UniProt O00519); test: Inhibition of human recombinant FAAH assessed as conversion of [3H]AEA to [3H]ethanolamine after 10 mins by liquid scintillation counter
T2 sequence (O00519 whole entry): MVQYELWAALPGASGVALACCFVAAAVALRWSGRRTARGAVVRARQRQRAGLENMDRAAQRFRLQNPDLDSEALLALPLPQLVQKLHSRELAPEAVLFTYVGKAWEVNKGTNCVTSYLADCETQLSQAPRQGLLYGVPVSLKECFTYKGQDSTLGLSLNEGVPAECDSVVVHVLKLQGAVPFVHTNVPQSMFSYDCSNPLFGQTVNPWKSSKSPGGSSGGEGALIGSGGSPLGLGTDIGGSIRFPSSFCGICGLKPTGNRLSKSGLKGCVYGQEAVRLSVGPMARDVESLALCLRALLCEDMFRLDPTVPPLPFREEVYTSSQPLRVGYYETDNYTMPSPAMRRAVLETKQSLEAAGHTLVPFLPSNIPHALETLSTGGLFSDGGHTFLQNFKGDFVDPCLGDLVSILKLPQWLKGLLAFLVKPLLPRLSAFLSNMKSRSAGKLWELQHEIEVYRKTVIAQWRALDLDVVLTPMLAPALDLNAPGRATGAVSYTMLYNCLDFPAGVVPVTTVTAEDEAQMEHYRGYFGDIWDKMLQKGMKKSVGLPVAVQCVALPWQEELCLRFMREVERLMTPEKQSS
How it was run: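 Human recombinant FAAH (6 ng protein, Tris-EDTA) with inhibitor in DMSO; [3H]AEA at 2 μM final, 10 min at 37 °C; stopped with ice-cold methanol–chloroform, [3H]ethanolamine in aqueous layer counted by liquid scintillation, buffer blanks subtracted; pIC50 from dose–response, mean ± SEM of three experiments in duplicate.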

[4] = tested on: T3, Monoglyceride lipase (Homo sapiens), Q99685 [C208A,C242A]; test: Inhibition of human MAGL C208A/C242A mutant expressed in Escherichia coli
T3 sequence (whole entry): T1 sequence (whole entry) with C208A, C242A
How it was run: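 Homogenates of E. coli expressing wild-type or C201A, C208A, C242A or C208A/C242A mutant MAGL used as enzyme source in the [3H]-2-OG hydrolysis assay; n = 3 in duplicate.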

[5] = tested on: T3, Monoglyceride lipase (Homo sapiens), Q99685 [C208A,C242A]; test: Inhibition of human MAGL C208A/C242A mutant expressed in Escherichia coli in presence of DTT

- inhibition [1]: inactive
- inhibition [2]: Active
- IC50 [3]: 1740 nM
- inhibition [4]: inactive
- inhibition [5]: Active
Compound: CC(C)(C)c1ccc(CN2CCN(C(=S)Sc3ccc([N+](=O)[O-])cc3[N+](=O)[O-])CC2)cc1
